Measurements as given in the EternaBench riboswitch data.

Tested on: MS2 coat protein
Test: apparent Kd, MS2 coat protein; higher = weaker binding; RNA-MaP array; FMN 200 µM where present
How it was run: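 The apparent Kd is the median of filtered binding-curve fits, one per cluster, to green signal normalised to red-channel RNA signal and control-cluster median Fmax. The clusters were on Illumina sequencing chips, and stalled E. coli RNA polymerase had transcribed the designs on them. Titration used SNAP-549-labelled MS2 coat protein from 0.7 or 1.5 nM, doubling to 3 µM, without and then with constant ligand, in 100 mM Tris-HCl pH 7.5, 80 mM KCl, 4 mM MgCl2, BSA, DTT, yeast tRNA and Tween-20.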

[1] = designed as: OFF switch for flavin mononucleotide, no ligand
[2] = ligand present: flavin mononucleotide, designed as: OFF switch for flavin mononucleotide
[3] = designed as: ON switch for flavin mononucleotide, no ligand
[4] = ligand present: flavin mononucleotide, designed as: ON switch for flavin mononucleotide

CUUUCGUGAGGAUAUGUGGCUUCGAUCGUGAAAACGAGGCUACAGAAGGCACAUGAGGAUCACCCAUGUUCCUC
apparent Kd [1]: 34.4 nM | apparent Kd [2]: 454 nM

UGGUACUAGGGAGGAUAUGGGAGGAUACAUGAGGAUCACCCAUGUUUAAGAAUGCCGAGAGGCAACUAGAAGGCCCUAGUACCU
apparent Kd [3]: 919 nM | apparent Kd [4]: 63.7 nM

GGACAUGUCGUUUACAUGAGGAUCACCCAUGUCGAUGGACAUGAGGAUAUCGAUCCGAAUCGGAUCGAGAAGGCAUGCAUGUCC
apparent Kd [3]: 41.8 nM | apparent Kd [4]: 18.6 nM

GCGGGCAGCACAGGAUAUGUGACGUACAUGAGGAUCACCCAUGUGCGAAUGGCAGAAGGGUGAGGCCUCGGUGACCGAUUUCCG
apparent Kd [3]: 16 nM | apparent Kd [4]: 5.59 nM

GGAUCGAGUGUGAGGAUAUGCUGGUCCUUGGAUCAGCAGAAGGCACAUGAGGAUCACCCAUGUGUUCCCGAUCC
apparent Kd [1]: 43.6 nM | apparent Kd [2]: 626 nM

GAACACGGAGGAUAUACAUGAGGAUCACCCAUGUUGAUCCUCAUUAAAAUUGAUAACUGUAGAAGGCCGUGAUA
apparent Kd [1]: 44.8 nM | apparent Kd [2]: 22.2 nM

CUAGCUAUCGGAGGAUAUCCUCAGCGGAAACGCACAUGAGGAUCACCCAUGUAAAUAAAUAAUUUGGAGAAGGCCGAUAGCUAG
apparent Kd [3]: 294 nM | apparent Kd [4]: 19.2 nM

AUAUUUAUAUAUUUGGCAAGAAUCAGAAGGCGUUACAUGAGGAUCACCCAUGUUUUGUAUAGUAACGAGGAUAUGAUAUGGAAA
apparent Kd [1]: 18.8 nM | apparent Kd [2]: 14.2 nM

UGCCUGAGUCGAGGAUAUUAUGGAUCAAUUAAUACAUGAGGAUCACCCAUGUAAUUAAUUUAACAUGAGAAGGCGACUCAGGCU
apparent Kd [3]: 11.3 nM | apparent Kd [4]: 8.51 nM

AUUAAAACAUAGGAUAUCGAAUUUAUUAUUUAACGAGAAGGAUGAACAUGAGGAUCACCCAUGUGGUAUCAUGG
apparent Kd [1]: 149 nM | apparent Kd [2]: 308 nM

GGACGUAAAGAGAAGGGCUACUGGUUGAAACCUGCGGCCUCUGGAACAUGAGGAUCACCCAUGUAGCAGGAUAUCUUUGCACCA
apparent Kd [1]: 157 nM | apparent Kd [2]: 26.7 nM

AAAAUAAGAACAGGAUAUGUGGGUUCGAAGAGUAAAGCUCUCCACAUGAGGAUCACCCAUGUGCCACAGAAGGGUUCGGGUGAU
apparent Kd [3]: 58 nM | apparent Kd [4]: 11.8 nM

AGAUGACAAUGUCAUCUUCAACGGACAUGAGGAUCACCCAUGUAGGAUAUGCUACUCAAAGAGUAGCAGAAGGACAUGUGUCUU
apparent Kd [1]: 23.1 nM | apparent Kd [2]: 85.2 nM

UACAAUCUAUCUGAGGAUAUCAUGAAAAAAACAUGAGGAUCACCCAUGUGCAGGAAAACUGCAUAUGAGAAGGCAGAUAGAUUGG
apparent Kd [3]: 736 nM | apparent Kd [4]: 28.9 nM

GCAGCGCUUGACAUGAGGAUCACCCAUGUUAGAUUGUUAAGUCAGGAUAUAGUCUAGAAACUAGACUAGAAGGGAUUUGCUGCU
apparent Kd [3]: 7.18 nM | apparent Kd [4]: 6.14 nM

GUAGCAAUCGGAGGAUAUGGGUUAUACAUGAGGAUCACCCAUGUUAAUUUACUAGAAGGCCGAUUGCUACAAGAGCGAAAGCUC
apparent Kd [3]: 10.8 nM | apparent Kd [4]: 5.7 nM

UUACGUCCCGUUUACAUGAGGAUCACCCAUGUCGAAAGAGCGUAGGAUAUGCUACCUAGUUGGUAGCAGAAGGAUGCAACGUCG
apparent Kd [3]: 25.2 nM | apparent Kd [4]: 37.5 nM

UCGGCCGCCGUGAGGAUAUGCCCGCGCGCCCGCGGGCAGAAGGCACAUGAGGAUCACCCAUGUCCCGCGGCAUU
apparent Kd [1]: 16.2 nM | apparent Kd [2]: 35.1 nM

GUAGCUUCAUUUAUACAUGAGGAUCACCCAUGUUACAUGGGUAAGGAUAUUGAUGUUAUGAUUAUCAAGAAGGUACUAUGCUAC
apparent Kd [3]: 663 nM | apparent Kd [4]: 39.6 nM

GCUGUCGCAUGAGGAUAUGGUCAGCUUUGCUGACCAGAAGGCAUGUCAAUAGACAUGAGGAUCACCCAUGUAGUUCGGGCGGCU
apparent Kd [3]: 849 nM | apparent Kd [4]: 76.1 nM

GGAAAACAUGAGGAUCACCCAUGUGAGGAUAUCGAUGUCCAAAAACCAGUGCGGGACUCGAGAAGGCACUUGGA
apparent Kd [1]: 49.1 nM | apparent Kd [2]: 26.3 nM

AAGCUCGUGUGAGGAUAUGCCGCCGUUUCGGCUGCAGAAGGUGCUACGUUACAUGAGGAUCACCCAUGUCUCUGUUGUUUCGUG
apparent Kd [3]: 23 nM | apparent Kd [4]: 22.3 nM

AUAUUGUGAGGAUAUGAACUUUGUAUCGAAAGAUACUAAGUUCAGAAGGCACAUGAGGAUCACCCAUGUUUCUC
apparent Kd [1]: 82.2 nM | apparent Kd [2]: 1130 nM

CUUUUGUGAGGAUAUCAGUAGUAAAAAAAUUAAAUUACUACUGAGAAGGCACAUGAGGAUCACCCAUGUUCCUC
apparent Kd [1]: 39.1 nM | apparent Kd [2]: 262 nM

UGAAUGUGAGGAUAUGGUGAGUAGUGCCAGAGCGCUGCUCACCAGAAGGCACAUGAGGAUCACCCAUGUACUUG
apparent Kd [1]: 64.3 nM | apparent Kd [2]: 179 nM

ACGUUUUUUGAGGAUAUGCGAUAGUUUUAUAUCGUAGAAGGCGAUACAUGAGGAUCACCCAUGUUUAUGGGCAU
apparent Kd [1]: 167 nM | apparent Kd [2]: 197 nM

CCAUAAAAGAUCCAAAAUUACAACAUGAGGAUCACCCAUGUGCAGGAUAUCGUGCCAGUGAUGUACGAGAAGGGCAGACUCUGC
apparent Kd [1]: 251 nM | apparent Kd [2]: 333 nM

UUGGUUAUACAAGGAUAUCAAUUAUAUACACAUCCUACAUGAGGAUCACCCAUGUUUUAUUUUUUUGAGAAGGUGUAUUGUCGG
apparent Kd [3]: 22.4 nM | apparent Kd [4]: 29 nM

UUAUAUAUUAGAGGAUAUGUGUUCAUGUUACAUGAGGAUCACCCAUGUUUAUGUUGAUUGAUCUUACAGAAGGCUAUACAAUGA
apparent Kd [1]: 20.1 nM | apparent Kd [2]: 19.9 nM

UCAGGCUUCGAGAAGGACAUGAGGAUCACCCAUGUGCGUGUGAAGCAGCCGUGAGGCUGCAUCAUGUAGGAUAUCGGAGUCUGG
apparent Kd [1]: 74 nM | apparent Kd [2]: 583 nM

GAGGGACAUGAGGAUCACCCAUGUGGUAAAUUUAAAGGAUAUUAGUGUGGGAAAGUAGGGUAAGAAGGUUGAUUGG
apparent Kd [3]: 94.8 nM | apparent Kd [4]: 80.1 nM

AGCUACGUUUCGUAGCAGUGUCAUCGAGAAGGCCCUGACAUGAGGAUCACCCAUGUUGUUACAUGGGAGGAUAUCGAUGAUACC
apparent Kd [3]: 13.3 nM | apparent Kd [4]: 5.32 nM

UUGUUCUGAGGAUAUACAUGAGGAUCACCCAUGUGUUUCUGCUUGGUGACUAGCGAAUGUAGAAGGCUGUUCUC
apparent Kd [1]: 33.6 nM | apparent Kd [2]: 35.6 nM

CGUGCACAUGUAGGAUAUGGUUAUCUAUGUCUAGUUACUAGACAUAGAUAACCAGAAGGACAUGAGGAUCACCCAUGUAGCACG
apparent Kd [1]: 346 nM | apparent Kd [2]: 275 nM

UGGCUACAUGAGGAUCACCCAUGUCAGGAUAUGCCGUUGGAUUGACUUCGUCGUUCGGGUAGAAGGGACUGCGU
apparent Kd [1]: 43.3 nM | apparent Kd [2]: 54.9 nM

GGACCGUGAAGAGUUGGCGGUCGGCAGGAUAUGACAUGAGGAUCACCCAUGUGAACUCCAUUGGGUCAGAAGGGCCACGACACA
apparent Kd [1]: 37.5 nM | apparent Kd [2]: 108 nM

CUUGUGUUAGGAUAUGCGCCCUGAAGUAGAAGGGCCAGAGAGCAGAAGGAACAUGAGGAUCACCCAUGUGUGAC
apparent Kd [1]: 59.7 nM | apparent Kd [2]: 56.5 nM

GUGGGAAUCACAGGAUAUACAUGCGCCGCUUCGUUCUACAUGAGGAUCACCCAUGUGUGGUCCGUGUAGAAGGGUGUUUGUCAC
apparent Kd [3]: 45.6 nM | apparent Kd [4]: 30.1 nM

ACAUGAGGAUCACCCAUGUUAUCCGGGACUUCAAUUAUUUCUAGAAGGCUGUUUACUUGUUAGUCAGAGGAUAUAGAAUUAAAU
apparent Kd [1]: 10.7 nM | apparent Kd [2]: 12.5 nM

AGCUGUGGCCGAGGAUAUCUACCUUCAAUAACCGAAAUAUAAUCGGACAUGAGGAUCACCCAUGUAGAGAAGGCGGUCUCAGCA
apparent Kd [1]: 14.8 nM | apparent Kd [2]: 96.2 nM

GGAGCACACAUUAACAUGAGGAUCACCCAUGUCAAAAGACAUGAGGAUAUGGAUCCGAAAAGGAUCCAGAAGGCAUGGAGCUCC
apparent Kd [3]: 169 nM | apparent Kd [4]: 10.5 nM

GUCGUGAGACAGGAUAUCCAAUCUAAACACGAGGGAGAAGGGUCUACAUGAGGAUCACCCAUGUGGUCUCAAAA
apparent Kd [1]: 17.6 nM | apparent Kd [2]: 21.7 nM

UAUUCAUACGAAGGAUAUGGUUACAUGAGGAUCACCCAUGUAUGUAUAUUGAUCUAGUUAUUUAACCAGAAGGUCGAAUAUAAA
apparent Kd [1]: 35.4 nM | apparent Kd [2]: 72.6 nM

AAUAUGUUGCAGAAGGCCAUGUUGUGGUAGUACCUCAUGACAUGAGGAUCACCCAUGUCUGUGUUGGAGGAUAUGCAAUAUAUU
apparent Kd [1]: 7.24 nM | apparent Kd [2]: 12.3 nM

UCAUACGAUGAGGAUAUCUCCGUUAAAGUAUGUAGAGAAGGCGUUACAUGAGGAUCACCCAUGUUUGUGGGCAG
apparent Kd [1]: 304 nM | apparent Kd [2]: 385 nM

UUAAUUAACAAGAAGGCUUACAUGAGGAUCACCCAUGUUGUACAUGGAUAAAGAGGAUAUUGCUAAUAAUUAUUUAUCUUAAUU
apparent Kd [1]: 61.5 nM | apparent Kd [2]: 37.3 nM

GUCAGCUCGUGAGGAUAUACAUGUGCUGGAUACAGCACUAAUUAAUUCACAUGAGGAUCACCCAUGUAGAAGGCACGAGCUGAU
apparent Kd [1]: 16.1 nM | apparent Kd [2]: 18.8 nM

CUUAUGUGAGGAUAUCAGUAGUGAUACGAUAGUAUUACUGCUGAGAAGGCACAUGAGGAUCACCCAUGUUCCUC
apparent Kd [1]: 117 nM | apparent Kd [2]: 422 nM

UCGAACUUUCAUGUAAUUCGCACAUGAGGAUCACCCAUGUACGAGGAUAUGUACCUGAACGGCUAACAGAAGGCGUACUGGGCA
apparent Kd [1]: 242 nM | apparent Kd [2]: 83.3 nM

UCAUUUAUUACAGGAUAUGUUAGAAUUCAGUUGUUUGGUUAUUACAUAUUAACAGAAGGGUAGAACAUGAGGAUCACCCAUGUA
apparent Kd [3]: 114 nM | apparent Kd [4]: 81.5 nM

AUUUAAUUUAAUAAGAUCACAUGAGGAUCACCCAUGUUAUAAUAGGAUAUCAGCUCGUGUAGAGCUGAGAAGGAUUAUAACAUG
apparent Kd [1]: 66.3 nM | apparent Kd [2]: 35.1 nM

GCGGAACAUGAGGAUCACCCAUGUAUCCGAAAUAUGGACUCACAGGAUAUCCAGAGUUGCCAAUCGGAGAAGGGUGACUCCAGC
apparent Kd [3]: 14.4 nM | apparent Kd [4]: 8.29 nM

UGUCGGAGCAGAGGAUAUUACAUGAGGAUCACCCAUGUAUGAACCAAUAGCUGGAAACAACAAUGUAAGAAGGCUGCUCCGACA
apparent Kd [1]: 7.22 nM | apparent Kd [2]: 38.8 nM

UGAAUGGCAGGAUAUACAUGAGGAUCACCCAUGUUGCUGCUCUAUAUGCCGUCCUUGAGUAGAAGGGUCAUUUA
apparent Kd [1]: 19.2 nM | apparent Kd [2]: 32.5 nM

UAAAAGACUAGUAUGGUAACCUUCACAUGAGGAUCACCCAUGUAGGAUAUGAGCAGAAAAUCUGCUCAGAAGGACAUGCUAGUC
apparent Kd [1]: 3.73 nM | apparent Kd [2]: 4.25 nM
